Laboratory results published in ChEMBL document CHEMBL4715756, “Nitrotriazole-based acetamides and propanamides with broad spectrum antitrypanosomal activity” (Eur J Med Chem, 2016).
Active and inactive are the calls of the source. The calls are words filed in the database; no cut-off is given here.

What was measured:
[1] = Dissociation constant, pKa of the compound
in vitro [2] = settings: rat, L6 cells versus Trypanosoma cruzi Tulahuen C4
in vitro [3] = settings: rat
Trypanosoma cruzi [4] = experiment: Trypanocidal activity against Trypanosoma cruzi Tulahuen C4 amastigotes infected in rat L6 cells in vitro
[5] = test system: Trypanosoma brucei rhodesiense; experiment: Substrate activity at Trypanosoma brucei rhodesiense recombinant His-tagged type 1 nitroreductase assessed as enzyme specific activity using NADH at 100 uM by spectrophotometrically
Summary of the method: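 Purified recombinant his-tagged TbNTR. Each nitrotriazole substrate at 100 µM with NADH 100 µM. NADH oxidation followed spectrophotometrically at 340 nm. Specific activity given as nmol NADH oxidized min^-1 mg^-1 protein, mean of three experiments ± SD.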

Trypanosoma cruzi [6] = experiment: Anti-chagasic activity against Trypanosoma cruzi Brazil trypomastigotes expressing firefly luciferase infected in BALB/c mouse assessed as reduction in parasitemia at 13 mg/kg/day, ip measured after 10 days by bioluminescence assay; format: functional, organism-based; settings: time 10.0 day
Trypanosoma cruzi [7] = experiment: Anti-chagasic activity against Trypanosoma cruzi Brazil trypomastigotes expressing firefly luciferase infected in BALB/c mouse assessed as reduction in parasitemia at 13 mg/kg/day, ip measured after 5 days by bioluminescence assay; format: functional, organism-based; settings: time 5.0 day
[8] = Toxicity in Trypanosoma cruzi Brazil trypomastigotes expressing firefly luciferase infected BALB/c mouse assessed toxic symptoms at 13 mg/kg, ip measured after 5 to 10 days; format: organism-based; settings: in vivo, time 5-10 day
Summary of the method: (§1)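 Same infected Balb/c model: luciferase T. cruzi, 10^5 trypomastigotes. Daily i.p. dosing for 10 days from day 4 post infection at 13 or 15 mg/kg/day, in 2% methylcellulose + 0.5% Tween 80, 5 mice/group. Mice observed for general health and deaths over the treatment period.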

in vitro [9] = settings: rat, L6 cells versus Leishmania donovani MHOM/ET/67/L82
Trypanosoma cruzi [10] = experiment: Anti-chagasic activity against Trypanosoma cruzi Brazil trypomastigotes expressing firefly luciferase infected in BALB/c mouse assessed as reduction in parasitemia at 15 mg/kg/day, ip measured after 10 days by bioluminescence assay; format: functional, organism-based; settings: time 10.0 day
Trypanosoma cruzi [11] = experiment: Anti-chagasic activity against Trypanosoma cruzi Brazil trypomastigotes expressing firefly luciferase infected in BALB/c mouse assessed as reduction in parasitemia at 15 mg/kg/day, ip measured after 5 days by bioluminescence assay; format: functional, organism-based; settings: time 5.0 day
[12] = Toxicity in Trypanosoma cruzi Brazil trypomastigotes expressing firefly luciferase infected BALB/c mouse assessed toxic symptoms at 15 mg/kg, ip measured after 5 to 10 days; format: organism-based; settings: in vivo, time 5-10 day; summary of the method: as §1
[13] = Toxicity in Trypanosoma cruzi Brazil trypomastigotes expressing firefly luciferase infected BALB/c mouse assessed as healthy appearance at 13 mg/kg, ip measured after 5 to 10 days; format: organism-based; settings: in vivo, time 5-10 day
Summary of the method: (§2)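 Balb/c mice, 5 weeks old, infected with 10^5 luciferase-expressing Brazil-strain T. cruzi trypomastigotes. From 4 days post-infection, mice were dosed i.p. at 13 mg/kg/day for 10 days in 2% methylcellulose + 0.5% Tween 80 vehicle, 5 mice/group. Animals were observed over treatment, with imaging after 5 and 10 days of dosing.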

[14] = Toxicity in Trypanosoma cruzi Brazil trypomastigotes expressing firefly luciferase infected BALB/c mouse assessed mortality at 13 mg/kg, ip measured after 5 to 10 days; format: organism-based; settings: in vivo, time 5-10 day; summary of the method: as §2

SMILES | pKa [1] | Activity [5] | selectivity ratio (in vitro [3]) | further results
N#Cc1ccc(-c2ccc(NC(=O)Cn3cnc([N+](=O)[O-])n3)cc2)cc1 | 13.2 |  | 490 | selectivity ratio (in vitro [2]): 1190; IC50 (Trypanosoma cruzi [4]): 138 nM
O=C(Cn1cnc([N+](=O)[O-])n1)Nc1ccc(Oc2ccc(Cl)cc2)cc1 | 13.6 |  | 22 | IC50 (Trypanosoma cruzi [4]): 8 nM
O=C(CCn1cnc([N+](=O)[O-])n1)Nc1ccc(Oc2ccccc2)cc1 | 14.5 | Active |  | selectivity ratio (in vitro [9]): 13.5
CN(C(=O)Cn1ccnc1[N+](=O)[O-])c1ccc(C(F)(F)F)cc1 |  |  |  | selectivity ratio (in vitro [2]): 3.8
O=C(CCn1cnc([N+](=O)[O-])n1)Nc1ccc(Oc2ccc(Cl)cc2)cc1 | 14.5 | Active |  | Activity (Trypanosoma cruzi [6]): Active; Activity (Trypanosoma cruzi [7]): Active; Activity [13]: Toxic; Activity [14]: Non-Toxic; selectivity ratio (in vitro [9]): 15
O=C(Cn1cnc([N+](=O)[O-])n1)Nc1cccc(-c2ccccc2)c1 |  |  |  | IC50 (Trypanosoma cruzi [4]): 179 nM
O=C(Cn1ccnc1[N+](=O)[O-])NCc1ccccc1 |  |  |  | Activity (Trypanosoma cruzi [10]): Active; Activity (Trypanosoma cruzi [11]): Active
CN(C(=O)Cn1cnc([N+](=O)[O-])n1)c1ccc(C(F)(F)F)cc1 |  |  | 6.8 | selectivity ratio (in vitro [9]): 6.8

Now from value to compound, other results behind:

pKa [1] | Activity [5] | SMILES | selectivity ratio (in vitro [3]) | further results
9.14 | Active | O=C(CCn1cnc([N+](=O)[O-])n1)Nc1cc(-c2ccc(Cl)cc2)no1 |  | 
13.6 |  | O=C(Cn1cnc([N+](=O)[O-])n1)Nc1ccc(Oc2ccc(F)cc2)cc1 | 35 | 
14.5 | Active | O=C(CCn1cnc([N+](=O)[O-])n1)Nc1ccc(Oc2ccc(F)cc2)cc1 |  | Activity (Trypanosoma cruzi [6]): Active; Activity (Trypanosoma cruzi [7]): Active; Activity [8]: Non-Toxic
12.8 |  | O=C(Cn1cnc([N+](=O)[O-])n1)Nc1cccc(OCc2ccccc2)c1 | 14.1 | selectivity ratio (in vitro [9]): 20.3; selectivity ratio (in vitro [2]): 575; IC50 (Trypanosoma cruzi [4]): 119 nM
14 | Active | O=C(CCn1cnc([N+](=O)[O-])n1)Nc1cccc(-c2ccccc2)c1 |  | 
14.1 |  | N#Cc1ccc(-c2ccc(NC(=O)CCn3cnc([N+](=O)[O-])n3)cc2)cc1 |  | Activity (Trypanosoma cruzi [10]): Active; Activity (Trypanosoma cruzi [11]): Active; Activity [12]: Non-Toxic
13.3 |  | O=C(Cn1cnc([N+](=O)[O-])n1)Nc1ccc(Oc2ccccc2)cc1 | 34 | 
11.2 |  | O=C(CCn1cnc([N+](=O)[O-])n1)Nc1cc(-c2ccc(F)cc2)on1 | > 201 | 
 | Active | O=C(Cn1cnc([N+](=O)[O-])n1)Nc1cc(-c2ccc(Cl)cc2)no1 |  | 
11 | Active | O=C(Cn1cnc([N+](=O)[O-])n1)Nc1cc(-c2ccc(F)cc2)on1 |  | 
14 | Active | O=C(CCn1cnc([N+](=O)[O-])n1)Nc1cccc(OCc2ccccc2)c1 |  | 
12.7 |  | O=C(Cn1cnc([N+](=O)[O-])n1)NCc1ccc(C(F)(F)F)cc1 | 20 | selectivity ratio (in vitro [9]): 12; selectivity ratio (in vitro [2]): 133
